Measurements reported in ChEMBL document CHEMBL1143832, “EDP-420, a bicyclolide (bridged bicyclic macrolide), is active against Mycobacterium avium” (Antimicrob Agents Chemother, 2007).
≈ marks a conversion by molar mass, not a printed value. Calls of active or inactive are those of the source. No cut-off for these calls is given here.

Legend:
Mycobacterium avium [1] = assay: Antimicrobial activity against macrolide-susceptible Mycobacterium avium by radiometric broth […] method; assay type: functional
Summary of the method: (§1)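 MAC clinical blood isolates from AIDS patients; 5–10 colonies from 7H11 agar into 7H9 broth, inoculum ~5 × 10^4 CFU/ml by McFarland no. 1. Radiometric (BACTEC) broth […], T100 analysis. Controls: undiluted drug-free, 1:100 and 1:1,000 diluted inoculum, boiled-bacteria vial. Observation ~7 days. MIC range, MIC50 and MIC90 reported (susceptible n = 24; resistant n = 6).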

Mycobacterium avium [2] = assay: Antimicrobial activity against macrolide-resistant Mycobacterium avium radiometric broth […] method; assay type: functional; summary of the method: as §1
[3] = system: Mycobacterium avium complex sp.; assay: Antimicrobial activity against Mycobacterium avium complex 101 infected C57BL/6 beige mouse liver assessed as bacterial load at 100 mg/kg once daily 6 days a week for 4 weeks; assay type: functional
Summary of the method: (§2)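 Female C57BL/6 beige mice, about 20 g, infected intravenously with about 3 × 10^7 MAC 101. Baseline mice harvested at 1 week, when treatment started: once daily, 6 days/week, for 4 weeks, alongside diluent-treated controls. Liver and spleen homogenized, diluted and plated on 7H10 agar, with CFU counted after 10 days at 37°C and expressed per gram. Student's t test.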

[4] = system: Mycobacterium avium complex sp.; assay: Antimicrobial activity against Mycobacterium avium complex 101 infected C57BL/6 beige mouse spleen assessed as bacterial load at 100 mg/kg once daily 6 days a week for 4 weeks; assay type: functional; summary of the method: as §2
[5] = system: Mycobacterium avium complex sp.; assay: Antimicrobial activity against clarithromycin resistant-Mycobacterium avium complex 101 infected C57BL/6 beige mouse liver assessed as bacterial load at 100 mg/kg once daily 6 days a week for 4 weeks; assay type: functional
Summary of the method: (§3)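 Female beige mice (~20 g) infected intravenously with ~3 × 107 clarithromycin-resistant MAC 101 (from spleen of clarithromycin-treated MAC 101-infected mouse). Treatment started 1 week post-infection, once daily, 6 days/week, 4 weeks. Baseline mice harvested at 1 week; diluent-treated controls in parallel. Liver and spleen homogenized, diluted, plated on 7H10 agar, CFU counted after 10 days at 37°C. Mean CFU/g ± SEM.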

[6] = system: Mycobacterium avium complex sp.; assay: Antimicrobial activity against clarithromycin resistant-Mycobacterium avium complex 101 infected C57BL/6 beige mouse spleen assessed as bacterial load at 100 mg/kg once daily 6 days a week for 4 weeks; assay type: functional; summary of the method: as §3
[7] = system: Mycobacterium avium complex sp.; assay: Antimicrobial activity against Mycobacterium avium complex 101 infected C57BL/6 beige mouse liver assessed as bacterial load at 40 mg/kg once daily 6 days a week for 4 weeks; assay type: functional; summary of the method: as §2
[8] = system: Mycobacterium avium complex sp.; assay: Antimicrobial activity against Mycobacterium avium complex 101 infected C57BL/6 beige mouse spleen assessed as bacterial load at 40 mg/kg once daily 6 days a week for 4 weeks; assay type: functional; summary of the method: as §2
[9] = system: Mycobacterium avium complex sp.; assay: Antimicrobial activity against clarithromycin resistant-Mycobacterium avium complex 101 infected C57BL/6 beige mouse liver assessed as bacterial load at 40 mg/kg once daily 6 days a week for 4 weeks; assay type: functional; summary of the method: as §3
[10] = system: Mycobacterium avium complex sp.; assay: Antimicrobial activity against clarithromycin resistant-Mycobacterium avium complex 101 infected C57BL/6 beige mouse spleen assessed as bacterial load at 40 mg/kg once daily 6 days a week for 4 weeks; assay type: functional; summary of the method: as §3
[11] = system: Mycobacterium avium complex sp.; assay: Antimicrobial activity against Mycobacterium avium complex 101 infected C57BL/6 beige mouse spleen assessed as bacterial load after 8 weeks; assay type: functional
[12] = system: Mycobacterium avium complex sp.; assay: Antimicrobial activity against Mycobacterium avium complex 101 infected C57BL/6 beige mouse spleen assessed as bacterial load after 12 weeks; assay type: functional
[13] = Cmax in mouse serum at 15 mg/kg, po; assay type: ADME, organism-based; parameters: dose 15 mg/kg, route oral
[14] = Tmax in mouse serum at 15 mg/kg, po; assay type: ADME, organism-based; parameters: dose 15 mg/kg, route oral
[15] = Half life in mouse serum at 15 mg/kg, po; assay type: ADME, organism-based; parameters: dose 15 mg/kg, route oral
[16] = system: Mycobacterium avium complex sp.; assay: Antibacterial activity against Mycobacterium avium complex 101 in U937 cells at 0.5 ug/ml after 4 days; conditions: U-937

Row | Structure (SMILES) | MIC50 (Mycobacterium avium [1]) | MIC90 (Mycobacterium avium [1]) | MIC (Mycobacterium avium [2]) | CFU [3] | CFU [4] | CFU [5] | CFU [6] | CFU [7] | CFU [8] | CFU [9] | CFU [10] | CFU [11] | CFU [12] | Cmax [13] | Tmax [14] | half-life [15] | Activity [16]
1 | CC[C@H]1OC(=O)[C@H](C)[C@@H](O[C@H]2C[C@@](C)(OC)[C@@H](O)[C@H](C)O2)[C@H](C)[C@@H](O[C@@H]2O[C@H](C)C[C@H](N(C)C)[C@H]2O)[C@](C)(O)C[C@@H](C)CN(C)[C@H](C)[C@@H](O)[C@]1(C)O [AZITHROMYCIN] | 16 µg/mL (≈ 21.4 µM) | 16 µg/mL (≈ 21.4 µM) | > 512 µg/mL | – | – | – | – | – | – | – | – | – | – | – | – | – | –
2 | CC[C@H]1OC(=O)[C@H](C)[C@@H](O[C@H]2C[C@@](C)(OC)[C@@H](O)[C@H](C)O2)[C@H](C)[C@@H](O[C@@H]2O[C@H](C)C[C@H](N(C)C)[C@H]2O)[C@](C)(OC)C[C@@H](C)C(=O)[C@H](C)[C@@H](O)[C@]1(C)O [CLARITHROMYCIN] | 2 µg/mL (≈ 2.67 µM) | 4 µg/mL (≈ 5.35 µM) | > 64 µg/mL | 2.8 10^7/g | 6.6 10^7/g | 2.8 10^8/g | 8 10^8/g | – | – | – | – | – | – | – | – | – | –
3 | O[C@@H](c1cc(C(F)(F)F)nc2c(C(F)(F)F)cccc12)[C@H]1CCCCN1 [MEFLOQUINE] | – | – | – | – | – | – | – | 1.8 10^7/g | 4.8 10^7/g | 2.9 10^7/g | 4.6 10^7/g | – | – | – | – | – | –
4 | CC[C@H]1OC(=O)[C@H](C)C(=O)[C@H](C)[C@@H](O[C@@H]2O[C@H](C)C[C@H](N(C)C)[C@H]2O)[C@@]2(C)C[C@@H](C)/C(=N\C(C)=O)[C@H](C)[C@@H](OC/C(=N\OCc3ccc(-n4cccn4)nc3)CO2)[C@]1(C)O [MODITHROMYCIN] | 4 µg/mL (≈ 4.76 µM) | 8 µg/mL (≈ 9.51 µM) | 32 µg/mL (≈ 38 µM) | 7.1 10^6/g | 1.2 10^7/g | 1.7 10^8/g | 5.7 10^8/g | – | – | 2.5 10^8/g | 2.7 10^8/g | 2.3 10^5/g | 2.5 10^5/g | 2500 ng/mL | 1.5 h | 198 min | Active
5 | CC[C@H]1OC(=O)[C@H](C)C(=O)[C@H](C)[C@@H](O[C@@H]2O[C@H](C)C[C@H](N(C)C)[C@H]2O)[C@](C)(OC)C[C@@H](C)C(=O)[C@H](C)[C@H]2N(CCCCn3cnc(-c4cccnc4)c3)C(=O)O[C@]12C [TELITHROMYCIN] | 32 µg/mL (≈ 39.4 µM) | > 64 µg/mL | – | – | – | – | – | – | – | – | – | – | – | 5500 ng/mL | 1 h | 90 min | –
